Screening results: PubChem, Sanford-Burnham Center for Chemical Genomics
G6PDH CS: inhibits Leuconostoc G6PDH, flagging false hits in G6PDH-based assays; AID 1020; Purified L. mesenteroides G6PDH, diaphorase/resazurin coupled fluorescence, 45 min; inhibition, % at 5 µM; 200,000 compounds, 0.12% hits; in the data active = inhibition above about 50%
PfGluPho inh: PfG6PD (Plasmodium falciparum) enzyme inhibition; PfGluPho enzyme, NADPH resazurin-diaphorase fluorescence; inhibition, % at 20 µM; 350,000 compounds, 0.78% hits;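 active = inhibition reaching at least a set limit at 20 µM in the primary screen, cut at about 59% in these data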
Diaph inh CS: diaphorase inhibition or chemical oxidation counter-screen; diaphorase resazurin-to-resorufin fluorescence, NADH, 16 min; bacterial (C. kluyveri) enzyme, not human; inhibition, % at 20 µM; 190,000 compounds, 0.69% hits;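 active = primary screen inhibition at 20 µM above a set limit, cut at about 50% in these data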
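material = Clostridium kluyveri diaphorase enzyme | amount = 0.14 U/mL diaphorase, enzyme working solution | schedule = incubation 16 min, room temperature | detection = fluorescence of resorufin formed from resazurin, Ex 544/Em 590 nm | benchmarks = positive control minus NADH, DMSO neutral control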
HKDC1 inh: blocks human hexokinase HKDC1 activity. recombinant HKDC1, G6PDH/diaphorase resazurin coupled fluorescence. inhibition, % at 20 µM. 340,000 compounds, 0.16% hits. Q2TB90;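 active = inhibition above about 35% when tested at 20 µM, limit read from the data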
Target sequence (Q2TB90 whole entry, looked up): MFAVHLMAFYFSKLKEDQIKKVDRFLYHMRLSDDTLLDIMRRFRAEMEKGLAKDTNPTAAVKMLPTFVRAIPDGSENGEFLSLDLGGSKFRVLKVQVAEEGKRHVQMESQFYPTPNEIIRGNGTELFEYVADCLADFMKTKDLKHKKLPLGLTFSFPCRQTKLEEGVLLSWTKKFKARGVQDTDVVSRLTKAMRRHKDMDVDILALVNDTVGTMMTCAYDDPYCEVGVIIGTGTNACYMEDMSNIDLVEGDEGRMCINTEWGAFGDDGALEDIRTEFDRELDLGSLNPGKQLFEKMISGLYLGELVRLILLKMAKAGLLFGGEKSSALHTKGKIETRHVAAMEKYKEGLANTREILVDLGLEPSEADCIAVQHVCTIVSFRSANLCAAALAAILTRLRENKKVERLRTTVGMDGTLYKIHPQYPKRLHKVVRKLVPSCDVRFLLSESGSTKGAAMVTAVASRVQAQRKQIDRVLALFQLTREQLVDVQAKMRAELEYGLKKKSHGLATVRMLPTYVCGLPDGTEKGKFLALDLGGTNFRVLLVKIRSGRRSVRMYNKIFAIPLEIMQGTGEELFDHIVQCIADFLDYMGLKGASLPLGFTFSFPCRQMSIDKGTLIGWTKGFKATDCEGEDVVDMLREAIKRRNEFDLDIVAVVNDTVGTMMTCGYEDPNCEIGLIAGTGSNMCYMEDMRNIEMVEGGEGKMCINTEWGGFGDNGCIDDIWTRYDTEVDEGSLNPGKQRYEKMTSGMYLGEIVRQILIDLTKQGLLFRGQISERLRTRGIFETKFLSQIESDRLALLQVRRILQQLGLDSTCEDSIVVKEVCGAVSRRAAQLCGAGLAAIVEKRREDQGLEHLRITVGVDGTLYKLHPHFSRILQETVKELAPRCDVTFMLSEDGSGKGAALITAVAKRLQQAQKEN
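Incubation: 90 min at room temperature in dark / Material: recombinant HKDC1 (HK5) hexokinase enzyme, produced in-house / Quantity: enzyme 5 µg/mL final / Compound: one dose of 20 µM, 1% DMSO / Reagent: glucose and ATP substrates / Buffer or medium: Tris pH 8.0 buffer with MgCl2, Tween-20, BSA, BME / Technique: resorufin fluorescence at 613 nm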
PfGluPho conf: confirmation of Plasmodium falciparum G6PD inhibitors | inhibition, % at 20 µM | shares compounds with PfGluPho inh | 2,400 compounds, 34% hits | recombinant PfGluPho, NADPH-diaphorase-resazurin fluorescence | AID 504753;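 active = inhibition of at least 50% at 20 µM in any single replicate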
Diaph ctr 10uM: inhibits diaphorase or oxidizes, flagging false PfG6PD hits. 820 compounds, 39% hits. inhibition, % at 20 µM. shares compounds with PfGluPho inh. diaphorase-coupled resazurin reduction, fluorescence, NADPH 10 uM;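 active = average inhibition reaching 50% or more with the compound at 20 µM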;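 also: resorufin red fluorescence formed as diaphorase reduces resazurin using NADPH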
Diaph ctr 30uM: counter-screen for P. falciparum G6PD inhibitors: diaphorase inhibitors, oxidizers; shares compounds with PfGluPho inh; Diaphorase/resazurin coupled assay, resorufin fluorescence, 30 uM NADPH; inhibition, % at 20 µM; 820 compounds, 29% hits; AID 504863;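 active = inhibition averaging 50% or more, tested at 20 µM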
Hits are given with their value. The list is not random: actives were taken first. Their share in the collection is about 1.2%.

What do the screens show for `COc1ccccc1CN(C)C(=O)CN1CCN(C(=O)c2cccs2)CC1`?
PfGluPho inh: inactive; HKDC1 inh: inactive

How did O=C(Nc1sc2c(c1C(=O)O)CCCC2)c1ccc(F)cc1 do in these assays?
PfGluPho inh: 93; HKDC1 inh: inactive; PfGluPho conf: 73; Diaph ctr 10uM: 55; Diaph ctr 30uM: 55

How did C=C1CCN(C(CC(C)C)C(=O)OC)S(=O)(=O)c2ccccc21 (centres undefined) do in these assays?
PfGluPho inh: inactive; HKDC1 inh: inactive

What do the screens show for `Cc1cc(C=C2C(=O)c3ccccc3C2=O)c(C)n1-c1cccc(C(=O)O)c1`?
G6PDH CS: inactive; PfGluPho inh: 60.6; Diaph inh CS: inactive; HKDC1 inh: inactive; PfGluPho conf: inactive

What do the screens show for `Nc1cc(-c2ccncc2)c[nH]c1=O`?
G6PDH CS: inactive; PfGluPho inh: 63.7; Diaph inh CS: 65.6; HKDC1 inh: inactive; PfGluPho conf: inactive

Results for CC(=O)Oc1ccc(N2C(=O)C3C4C=CC(CO)(O4)C3C2=O)cc1 (centres undefined) ?
G6PDH CS: inactive; PfGluPho inh: inactive; Diaph inh CS: inactive; HKDC1 inh: inactive

How did COc1ccc(-c2csc(NC(=O)CS(=O)(=O)c3ccccc3)n2)cc1 do in these assays?
PfGluPho inh: 68.5; HKDC1 inh: inactive; PfGluPho conf: inactive

What do the screens show for `CCCCCCn1c(=O)n2n(c1=O)[C@@H]1CN(S(=O)(=O)c3ccc(C)cc3)C[C@]1(O)[C@@H](OC(=O)NCC1CCCCC1)C2`?
PfGluPho inh: 65; PfGluPho conf: inactive

What do the screens show for `Nc1nc(=S)[nH]c2c1C1(CCCC1)Cc1ccccc1-2`?
G6PDH CS: inactive; PfGluPho inh: inactive; Diaph inh CS: inactive; HKDC1 inh: inactive

What do the screens show for `O=C(N/C(=C/c1cccc([N+](=O)[O-])c1)C(=O)N1CCOCC1)c1ccc(Br)cc1`?
PfGluPho inh: inactive; HKDC1 inh: inactive

What do the screens show for `O=C(Nc1nnc(S(=O)(=O)N2CCCCC2)s1)c1cccc(Br)c1`?
PfGluPho inh: 99.7; HKDC1 inh: inactive; PfGluPho conf: 60.7; Diaph ctr 10uM: 69.4; Diaph ctr 30uM: inactive

What do the screens show for `Nc1[nH]n(-c2ccccc2)c(=O)c1N=Nc1ccc2ncsc2c1`?
PfGluPho inh: 67.4; HKDC1 inh: inactive; PfGluPho conf: inactive

How did Cc1cc(C)c2[nH]c(C(=O)Nc3ccc(F)cc3Br)cc2c1 do in these assays?
PfGluPho inh: inactive; HKDC1 inh: inactive

What do the screens show for `CCOC(=O)c1ccc(NC(=O)c2cc3ccccc3o2)cc1`?
G6PDH CS: inactive; PfGluPho inh: 67.2; Diaph inh CS: inactive; HKDC1 inh: inactive; PfGluPho conf: inactive

What do the screens show for `CCOC(=O)c1c(NC(=O)C2C3C=CC(C3)C2C(=O)O)sc2c1CCC(CC)C2` (centres undefined)?
G6PDH CS: inactive; PfGluPho inh: inactive; Diaph inh CS: inactive; HKDC1 inh: inactive

What do the screens show for `COCC(CN1CCN(C2=NS(=O)(=O)c3ccccc32)CC1)OC(=O)c1ccccc1` (centres undefined)?
PfGluPho inh: inactive; HKDC1 inh: inactive

What do the screens show for `COc1cc2[nH]c(=O)n(CCC(=O)N3CC=C(c4ccccc4)CC3)c(=O)c2cc1OC`?
G6PDH CS: inactive; PfGluPho inh: inactive; Diaph inh CS: inactive; HKDC1 inh: inactive

Results for CC1CCc2[nH]c3ccc(C(=O)N(C)CC(=O)Nc4ccc(F)cc4)cc3c2C1 (centres undefined) ?
PfGluPho inh: inactive; HKDC1 inh: inactive

How did C=CCn1c(Cc2ccccc2)nc2c(cnn2-c2ccccc2)c1=O do in these assays?
PfGluPho inh: inactive; HKDC1 inh: inactive

What do the screens show for `CCN(CC(=O)Nc1ccccc1C(F)(F)F)C(=O)c1ccc2[nH]c3c(c2c1)CC(C)CC3` (centres undefined)?
PfGluPho inh: 90; HKDC1 inh: inactive; PfGluPho conf: inactive

What do the screens show for `O=C(CNC(=O)c1ccc(Br)o1)Nc1cccc(S(=O)(=O)N2CCOCC2)c1`?
PfGluPho inh: inactive; HKDC1 inh: inactive

What do the screens show for `CCC(=O)N1CCN(c2ccc(NC(=O)c3cc4ccccc4o3)cc2Cl)CC1`?
G6PDH CS: inactive; PfGluPho inh: 118.0; Diaph inh CS: inactive; HKDC1 inh: inactive; PfGluPho conf: 83.7; Diaph ctr 10uM: 72.0; Diaph ctr 30uM: 60.7

What do the screens show for `CCOc1ccc(Cl)cc1/C=N/O`?
G6PDH CS: inactive; PfGluPho inh: inactive; Diaph inh CS: inactive; HKDC1 inh: inactive

Results for S=c1ncc2[nH]c(=S)[nH]c2[nH]1 ?
PfGluPho inh: 68; HKDC1 inh: inactive; PfGluPho conf: 59; Diaph ctr 10uM: inactive; Diaph ctr 30uM: inactive

How did O=c1[nH]c2ccc(NS(=O)(=O)c3ccc(Cl)cc3)cc2[nH]1 do in these assays?
G6PDH CS: inactive; PfGluPho inh: 63.5; Diaph inh CS: inactive; HKDC1 inh: inactive; PfGluPho conf: inactive

How did COc1cc(C(=S)N2CCCC2)cc(Cl)c1OCC(=O)Nc1ccc(C)cc1C do in these assays?
G6PDH CS: inactive; PfGluPho inh: 64; Diaph inh CS: inactive; HKDC1 inh: inactive; PfGluPho conf: inactive

Results for Cc1cc(O)c(C(C)C)cc1N=Cc1ccc(N(C)C)cc1 ?
PfGluPho inh: 105.9; HKDC1 inh: inactive; PfGluPho conf: 83.3; Diaph ctr 10uM: 86.8; Diaph ctr 30uM: inactive

How did O=C(NCCN1CCCCC1)c1ccc(Oc2cc(Cl)cc(Cl)c2)o1 do in these assays?
PfGluPho inh: inactive; HKDC1 inh: inactive

How did COc1cc(/C=N/O)ccc1Oc1ccc([N+](=O)[O-])cc1[N+](=O)[O-] do in these assays?
G6PDH CS: inactive; PfGluPho inh: inactive; Diaph inh CS: inactive; HKDC1 inh: inactive

How did CCN(CC)S(=O)(=O)c1cccc(C(=O)OCC(=O)NCCN2C(=O)CSC2=O)c1 do in these assays?
PfGluPho inh: inactive; HKDC1 inh: inactive

What do the screens show for `O=C(CN(Cc1ccc(Br)cc1)S(=O)(=O)c1ccccc1)NCc1cccnc1`?
PfGluPho inh: 63.4; HKDC1 inh: inactive; PfGluPho conf: inactive

How did CCOC(=O)C1=C(C)NC(C)=C(C(=O)OCC)C1c1cccc([N+](=O)[O-])c1 do in these assays?
PfGluPho inh: inactive

Results for CC1(OC(=O)CCc2ccccc2)C(=O)C=C2C=C(c3ccc(C#N)cc3)N(Cc3ccco3)C=C2C1=O (centres undefined) ?
PfGluPho inh: inactive; HKDC1 inh: inactive

What do the screens show for `COc1ccc(NS(=O)(=O)c2cc(N)ccc2N2CCCCC2)cc1`?
PfGluPho inh: inactive; HKDC1 inh: inactive

How did CCOC(=O)C1CCN(S(=O)(=O)Cc2ccc(Cl)cc2)CC1 do in these assays?
G6PDH CS: inactive; PfGluPho inh: inactive; Diaph inh CS: inactive; HKDC1 inh: inactive

What do the screens show for `Fc1cccc(Cl)c1CNc1ccc(N2CCCC2)cc1`?
G6PDH CS: inactive; PfGluPho inh: 106.4; Diaph inh CS: 79.4; HKDC1 inh: inactive; PfGluPho conf: 87.1; Diaph ctr 10uM: inactive; Diaph ctr 30uM: inactive
